Only some compounds are listed: those with a hit (about 29% of all), similar ones and a draw of the others.
CYP2C9 inh = inhibitors of human CYP2C9; P11712; CYP2C9 Supersomes, luciferin-H conversion, luminescence; inhibition, % at 5 µM; actives 20% (n = 96,000);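 active = blocking of liver enzyme CYP2C9 beyond about 50% at 5 µM, limit read from the data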
Target sequence (P11712 whole entry, looked up): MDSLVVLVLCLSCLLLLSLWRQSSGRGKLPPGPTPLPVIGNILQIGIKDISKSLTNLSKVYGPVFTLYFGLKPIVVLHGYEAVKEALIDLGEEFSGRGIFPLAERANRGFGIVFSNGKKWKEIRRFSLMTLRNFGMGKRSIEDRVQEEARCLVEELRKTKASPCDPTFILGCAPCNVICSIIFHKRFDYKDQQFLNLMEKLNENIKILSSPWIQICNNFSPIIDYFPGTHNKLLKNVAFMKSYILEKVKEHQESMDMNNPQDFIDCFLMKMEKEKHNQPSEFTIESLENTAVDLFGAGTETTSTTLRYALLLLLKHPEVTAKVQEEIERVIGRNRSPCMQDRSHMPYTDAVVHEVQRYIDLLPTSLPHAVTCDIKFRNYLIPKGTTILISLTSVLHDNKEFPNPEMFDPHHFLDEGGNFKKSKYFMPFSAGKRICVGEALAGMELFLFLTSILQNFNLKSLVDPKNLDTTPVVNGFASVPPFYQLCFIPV
CYP2C19 inhib = blocks human cytochrome P450 2C19; P33261; CYP2C19 Supersomes, luciferin-H EGE luminescence, 30 min; inhibition, % at 5 µM; actives 21% (n = 96,000); AID 778;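 active = CYP2C19 inhibition above a set limit at 5 µM in the primary screen, cut at about 50% in these data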
tolC growth inh = growth inhibitors of E. coli BW25113 tolC mutant. OD615. growth inhibition, % at 10 µM (by protocol). actives 2.2% (n = 65,000);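 active = growth inhibition at or above a cutoff equal to the mean over every tested compound plus 3 SD, cut at about 60% in these data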;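 note: growth measured after 20 h incubation at 37 °C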
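test system = E. coli BW25113 ΔtolC::kan bacteria | medium = LB with kanamycin 50 µg/mL | signal = OD at 615 nm | schedule = 37 °C, 20 h exposure | evaluation = % inhibition of E. coli growth | compound dosing = one dose of 10 µM final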
CYP2C19 activ = cytochrome P450 2C19 (human) activation; P33261; recombinant CYP2C19, luciferin-H EGE luminescence; active compounds read high; 0 = fully inhibited enzyme, 1 = untreated enzyme; activation factor at 5 µM; 96,000 tested, under 10 active;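 active = activation factor of at least 2 at 5 µM in the primary screen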
CYP2C9 activ = activators of human CYP2C9; actives 1.4% (n = 96,000); activation factor at 5 µM; P11712; recombinant CYP2C9, luciferin-H conversion, luminescence; active compounds read high; factor 1 = untreated enzyme, 0 = blocked;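 active = activation factor of 2 or more for CYP2C9 at a 5 µM dose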
Ecoli WT expand = growth inhibitors of E. coli BW25113 wild type; OD600 absorbance; growth inhibition, % at 100 µM; actives 0.15% (n = 98,000); AID 710;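 active = growth inhibition above about 50% at one test dose, limit read from the data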;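 note: growth measured after 20 h incubation at 37 °C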
Hits are given with their value; i = inactive; nt = not tested or not shown.

SMILES	CYP2C9 inh	CYP2C19 inhib	tolC growth inh	CYP2C19 activ	CYP2C9 activ	Ecoli WT expand
COc1ccc2oc(=O)c(C(=O)n3ccc(C)n3)cc2c1	i	i	nt	i	i	i
COCCn1c(-c2ccsc2)nc2c1c(=O)[nH]c(=O)n2CC(C)C	i	55.3	nt	i	i	i
O=C(Nc1nn(Cc2ccc(Cl)cc2)cc1Br)c1ccc(COc2ccccc2Cl)o1	86	81	nt	i	i	i
Cc1ccc2[nH]c(=O)c(CN(Cc3nnnn3Cc3ccccc3)C3CCCC3)cc2c1	i	i	74	i	i	i
Cc1ccccc1CSCC(Nc1ccc(C(=O)O)cc1[N+](=O)[O-])C(=O)O (stereo unspecified)	69.3	i	nt	i	i	i
N#Cc1ccc(C(c2nnnn2Cc2ccccc2)N2CCCC2)cc1 (stereo unspecified)	i	i	nt	i	i	i
Cc1ccc(NC(=S)NCc2cccs2)cc1	i	57.4	nt	i	i	i
Cc1ccc(SCc2nc3ccccc3n2CC(=O)Nc2c(C)cccc2C)cc1	i	i	nt	i	i	i
COc1cc(C2C3C(C)N(C)C(=O)N(C)C3N(C)C(=O)N2C)ccc1O (stereo unspecified)	i	87.4	i	i	i	i
O=C(c1ccccc1)N1CCn2c(nc3ccccc32)C1	i	i	i	i	i	nt
Cc1nnc(SCCn2c(Br)nc3c2c(=O)n(C)c(=O)n3C)s1	i	80	i	i	i	i
CCCC1c2ccc(C)n2CCN1C(=O)Nc1ccc(F)cc1 (stereo unspecified)	i	i	i	i	i	i
COc1ccc(Cl)cc1NC(=O)c1c(-c2ccccc2)noc1C	i	i	i	i	i	i
COc1ccc(OCC(=O)NNC(=O)c2cccnc2)cc1	i	i	nt	i	i	i
O=C(CSc1nccn1-c1ccccc1)N1CCc2ccccc21	i	96	i	i	i	i
CCc1ccc(NC(=O)Cn2c(SC)nc3ccccc32)cc1	i	i	i	i	i	i
COc1cc(CCC(=O)Nc2cc(Cl)ccc2N2CCN(C)CC2)cc(OC)c1OC	i	64.1	i	i	i	i
Cc1ccc(N2C(=O)CC2(C#N)c2ccc(OCc3ccccc3)cc2)cc1 (stereo unspecified)	62	i	nt	i	i	i
CCOC(=O)c1sc(-c2ccccc2)cc1NC(=O)CSc1nnnn1C	i	i	i	i	i	i
CC(C)COc1ccc(C(=O)NCc2ccco2)cc1	i	i	i	i	i	i
C=CCn1c(SCC(=O)c2ccc(Br)cc2)nnc1C(CC(C)C)NC(=O)c1cccs1 (stereo unspecified)	i	i	nt	i	i	i
CC1CN(C(NC(=O)C(C)(C)C)C(Cl)(Cl)Cl)CC(C)O1 (stereo unspecified)	i	i	nt	i	i	i
CS(=O)(=O)N1Cc2ccccc2CC1C(=O)OCC(=O)Nc1ccc2ccccc2c1 (stereo unspecified)	i	i	nt	i	i	i
Cc1nn(-c2ccccc2)c(C)c1NS(=O)(=O)c1ccccc1	91.0	95.5	i	i	i	i
CC(=O)Nc1ccc(OCC(O)CN2CCN(Cc3ccccc3)CC2)cc1 (stereo unspecified)	i	i	i	i	i	i
SMILES	CYP2C9 inh	CYP2C19 inhib	tolC growth inh	CYP2C19 activ	CYP2C9 activ	Ecoli WT expand
COc1ccc(Nc2nnc(Cc3ccc(Cl)cc3)c(=O)[nH]2)c(OC)c1	62	i	i	i	i	i
O=C(Nc1ccc2nc(C3CC3)n(Cc3ccc(F)cc3)c(=O)c2c1)c1ccco1	67	56	i	i	i	i
C=CCn1c(Cc2cccs2)nnc1SCC(=O)Nc1cccc(OC)c1	i	i	i	i	i	i
CCOC(=O)N1CCN(C(=O)CCn2nc(-c3ccc(Cl)cc3)ccc2=O)CC1	i	i	i	i	i	i
O=C(CN(C(=O)Cn1nnc(-c2ccccc2F)n1)c1cccc2c1CCCC2)NCc1ccccc1	96	i	nt	i	i	i
O=C1C2C3c4ccccc4C(c4ccccc43)C2C(=O)N1c1cccc2cccnc12 (stereo unspecified)	i	i	nt	i	i	i
O=C(Cc1ccc(Cl)cc1)Nc1ccc(N2CCN(C(=O)c3ccco3)CC2)c(Cl)c1	97	92	i	i	i	i
CN1C(=O)C(O)(CC(=O)c2ccc3c(c2)OCO3)c2ccccc21 (stereo unspecified)	i	i	i	i	i	i
Cc1ccc(S(=O)(=O)N2CN(Cc3ccco3)c3nc4ccccc4nc32)cc1	90.0	75.5	nt	i	i	i
COCCn1nnnc1C(CC(C)C)N1CCN(c2cccc(OC)c2)CC1 (stereo unspecified)	75	81	i	i	i	i
COc1ccc(NC(=O)NC2(C(=O)N3CCCCCC3)CCCCC2)cc1	60	i	i	i	i	i
CCOC(=O)c1ccc2nc(C(F)(F)F)[nH]c(=O)c2c1	60.1	i	i	i	i	i
COc1cc(C(C(=O)NC(C)(C)C)N(Cc2ccc3c(c2)OCO3)C(=O)c2cnccn2)cc(OC)c1OC (stereo unspecified)	i	i	nt	i	i	i
CCc1cc(=O)oc2c(C)c(O)c(CN3CCCCC3)cc12	i	i	i	i	i	i
CC(C)(C)C1CCc2onc(C(=O)N3CCOCC3)c2C1 (stereo unspecified)	i	i	i	i	i	i
O=C(CN1CCCCC1)N1CCCc2ccccc21	i	i	nt	i	i	i
O=C(CCC1COc2ccccc2O1)NCc1ccccc1 (stereo unspecified)	i	59.3	nt	i	i	i
CCOc1cc(C(=O)NCCOC)ccc1OC	i	i	i	i	i	i
COc1ccc(S(=O)(=O)Nc2nc3ccccc3s2)cc1	50	i	nt	i	i	i
Cc1ccccc1OCCn1nc(C(=O)O)c2ccccc2c1=O	i	53.6	i	i	i	i
CC(Oc1ccccc1)C(=O)Nc1cccc(-c2nc3ccccc3[nH]2)c1 (stereo unspecified)	98	79	nt	i	i	i
CNc1nc2c(c(=O)[nH]c(=O)n2C)n1CCOC	i	i	i	i	i	i
CC(C)Cc1[nH]c(=O)c(C#N)c2c1CCCC2	i	i	i	i	i	i
c1ccc(N2CCN(CCc3nnc4n3CCCCC4)CC2)cc1	i	i	i	i	i	i
Cn1c(SCC2CCCO2)nnc1-c1ccncc1 (stereo unspecified)	i	66	i	i	i	i
SMILES	CYP2C9 inh	CYP2C19 inhib	tolC growth inh	CYP2C19 activ	CYP2C9 activ	Ecoli WT expand
CCOc1ccc(NC(=O)c2cccc3c2C(=O)N(CCOC)C3)cc1	72	i	nt	i	i	i
CCC(=O)NC(=S)Nc1ccc(NC(=O)COc2ccc(Cl)cc2Cl)cc1	i	i	nt	i	i	i
CCN(CC)c1ccc(NC(=O)COc2ccc(C)cc2)cc1	i	66	i	i	i	nt
CCOC(=O)C1CCCN(C(=O)c2ccc3c(c2)NC(=O)C(N2CCOCC2)S3)C1 (stereo unspecified)	i	i	i	i	i	i
COCC(=O)Nc1ccccc1C#N	i	i	nt	i	i	i
N#CCSCC(=O)Nc1ccc(F)cc1	i	i	i	i	i	i
Cc1occc1C(=O)Nc1sc2c(c1C(N)=O)CCC(C(C)(C)C)C2 (stereo unspecified)	58	i	nt	i	i	i
CCOc1ccc(C(=O)CCc2nc3ccccc3s2)cc1	91	56	nt	i	i	i

Bioassay records: PubChem BioAssay, several laboratories
